From publication PMC3580853 (Bioorganic & medicinal chemistry letters, 2012)

How the values were obtained:
[1] = type: physicochemical; details: reaction at 37°C, gel apparatus up to 55°C
Method in brief: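 Stability inferred from a single-turnover incorporation time course using HIV-1 RT (250 nM) and D23/D36 primer/template (50 nM). The test triphosphate (150 μM) and a dTTP reference (100 μM) were run in parallel at 37°C and sampled at 0, 30 s, 5, 10, 30 and 60 min. Products were resolved on denaturing acrylamide gel (apparatus up to 55°C), comparing band mobility.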

HIV-1 = details: MT-2 cell culture

| Stability (in words) [1] | Compound | Antiviral activity in cell culture (in words) (HIV-1) |
| --- | --- | --- |
| increased compound stability | Cc1cc(C#CCOCCOCCOCCOCCOCC#Cc2cn([C@H]3C=C[C@@H](COP(=O)(O)OP(=O)(O)OP(=O)(O)O)O3)c(=O)[nH]c2=O)cc(C)c1Oc1ccnc(Nc2ccc(C#N)cc2)n1 [d4TTP-4PEG-TMC] | – |
| – | CC(C)=CCN1Cc2c(OCCOCCOCCOCCOC(=O)CCc3cn([C@H]4C=C[C@@H](CO)O4)c(=O)[nH]c3=O)ccc3[nH]c(=S)n(c23)C[C@@H]1C [Compound 16a] | most inhibitory |
